# Test results reported in article PMC9184248 (Journal of Pesticide Science, 2022).
# Assays:
# Experiment in all cases: two-electrode voltage clamp, Xenopus oocytes
# Assay type in all cases: cell-based
# [1] = target: T1, LsRDLR (Laodelphax striatellus RDL GABA receptor) (Laodelphax striatellus, UniProt Q0ECT5, Y91F)
# T1 sequence (Q0ECT5 23-487 Y91F): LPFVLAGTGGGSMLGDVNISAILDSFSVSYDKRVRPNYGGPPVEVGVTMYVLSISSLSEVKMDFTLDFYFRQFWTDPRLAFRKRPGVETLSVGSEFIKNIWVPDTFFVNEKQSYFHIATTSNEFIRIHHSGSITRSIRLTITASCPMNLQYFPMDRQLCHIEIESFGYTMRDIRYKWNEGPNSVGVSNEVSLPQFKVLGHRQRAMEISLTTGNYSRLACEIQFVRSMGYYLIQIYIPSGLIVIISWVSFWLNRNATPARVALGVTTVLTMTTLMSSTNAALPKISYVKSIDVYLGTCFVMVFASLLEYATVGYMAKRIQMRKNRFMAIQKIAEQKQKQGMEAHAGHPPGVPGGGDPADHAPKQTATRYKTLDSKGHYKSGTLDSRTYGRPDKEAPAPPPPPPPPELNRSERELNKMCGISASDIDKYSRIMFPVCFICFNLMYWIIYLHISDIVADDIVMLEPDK
# Outline: (§1)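 WT or site-directed mutant LsRDL cRNA (5 ng) injected into defolliculated Xenopus oocytes, which were then held 48 hr at 16°C in SOS (pH 7.6). Clamped at −80 mV, perfused with SOS at 18–20°C. GABA applied for 3 sec at 30–60 sec intervals. EC50 from a four-parameter variable-slope logistic fit; ≥6 oocytes from ≥2 frogs; mean±S.D.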
# [2] = target: T2, LsRDLR (Laodelphax striatellus RDL GABA receptor) (Laodelphax striatellus, UniProt Q0ECT5, F95S/Y91F)
# T2 sequence (Q0ECT5 23-487 Y91F/F95S): T1 sequence (Q0ECT5 23-487 Y91F)
# Outline: as §1
# [3] = target: T3, LsRDLR (Laodelphax striatellus RDL GABA receptor) (Laodelphax striatellus, UniProt Q0ECT5, F128Y)
# T3 sequence (Q0ECT5 23-487 F128Y): T1 sequence (Q0ECT5 23-487 Y91F)
# Outline: as §1
# [4] = target: T4, LsRDLR (Laodelphax striatellus RDL GABA receptor) (Laodelphax striatellus, UniProt Q0ECT5, F128Y/F95S)
# T4 sequence (Q0ECT5 23-487 F95S/F128Y): T1 sequence (Q0ECT5 23-487 Y91F)
# Outline: as §1
# [5] = target: T5, LsRDLR (Laodelphax striatellus RDL GABA receptor) (Laodelphax striatellus, UniProt Q0ECT5, F95S)
# T5 sequence (Q0ECT5 23-487 F95S): T1 sequence (Q0ECT5 23-487 Y91F)
# Outline: as §1
# [6] = target: T6, LsRDLR (Laodelphax striatellus RDL GABA receptor) (Laodelphax striatellus, UniProt Q0ECT5, F128Y/F95S/Y91F)
# T6 sequence (Q0ECT5 23-487 Y91F/F95S/F128Y): T1 sequence (Q0ECT5 23-487 Y91F)
# Outline: as §1
# [7] = target: T7, LsRDLR (Laodelphax striatellus RDL GABA receptor) (Laodelphax striatellus, UniProt Q0ECT5)
# T7 sequence (Q0ECT5 23-487): T1 sequence (Q0ECT5 23-487 Y91F)
# Outline: as §1
# [8] = target: T8, LsRDLR (Laodelphax striatellus RDL GABA receptor) (Laodelphax striatellus, UniProt Q0ECT5, F128Y/Y91F)
# T8 sequence (Q0ECT5 23-487 Y91F/F128Y): T1 sequence (Q0ECT5 23-487 Y91F)
# Outline: as §1
# [9] = target: T7, LsRDLR (Laodelphax striatellus RDL GABA receptor); conditions: read-out: % of control GABA response remaining at 30 μM gabazine
Structure (SMILES),EC50 [1],EC50 [2],EC50 [3],EC50 [4],EC50 [5],EC50 [6],EC50 [7],EC50 [8],remaining activity at 30 µM [9]
NCCCC(=O)O [GABA],131 ± 45 µM,63.2 ± 23.8 µM,43.7 ± 10.2 µM,25.6 ± 11.9 µM,4.08 ± 1.31 µM,15.4 ± 3.7 µM,6.83 ± 3.74 µM,37.3 ± 11.8 µM,
"COc1ccc(-c2ccc(=N)n(CCCC(=O)O)n2)cc1 [gabazine, 2-(3-carboxypropyl)-6-(4-methoxyphenyl)-2,3-dihydropyridazin-3-iminium bromide]",,,,,,,,,77.8 ± 8%
